Source: ChEMBL document CHEMBL1268860, “Revision of the Structures of 1,5-Dihydroxy-3,8-epoxyvalechlorine, Volvaltrate B, and Valeriotetrate C from Valeriana jatamansi and V. officinalis” (J Nat Prod, 2010)

Tests used:
Assay type in all cases: functional, cell-based
A549 = experiment: Cytotoxicity against human A549 cells after 24 hrs by MTT assay; details: A549, 24 h
Outline: (§1)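 Cell lines from ATCC, seeded at 3000 cells per well and left 24 h before exposure to a range of compound concentrations. After 24 h of exposure, MTT was added and the plates were incubated another 24 h. Viability was read as absorbance at 570 nm, and IC50 values were calculated from these readings. Paclitaxel served as the positive control.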

[1] = Cytotoxicity against human PC3M cells after 24 hrs by MTT assay; details: PC-3M; outline: as §1
HCT-8 = experiment: Cytotoxicity against human HCT8 cells after 24 hrs by MTT assay; details: HCT-8, 24 h; outline: as §1
Bel-7402 = experiment: Cytotoxicity against human Bel7402 cells after 24 hrs by MTT assay; details: Bel-7402, 24 h; outline: as §1

## C=C1[C@H]2O[C@@H](OCC)[C@@H]3[C@](CCl)(O2)[C@@H](OC(C)=O)C[C@]13O
A549
  IC50: > 10 µM
[1]
  IC50: > 10 µM
HCT-8
  IC50: > 10 µM
Bel-7402
  IC50: > 10 µM

## C=C1[C@H]2O[C@@H](O)[C@@H]3[C@](CCl)(O2)[C@@H](OC(C)=O)C[C@]13O
A549
  IC50: > 10 µM
[1]
  IC50: > 10 µM
HCT-8
  IC50: > 10 µM
Bel-7402
  IC50: > 10 µM

## C=C1[C@H]2O[C@@H](OC)[C@@H]3[C@](CCl)(O2)[C@@H](OC(C)=O)C[C@]13O
A549
  IC50: > 10 µM
[1]
  IC50: > 10 µM
HCT-8
  IC50: > 10 µM
Bel-7402
  IC50: > 10 µM

## C=C1[C@H]2O[C@H](OCC)[C@@H]3[C@](CCl)(O2)[C@@H](OC(C)=O)C[C@]13O
A549
  IC50: > 10 µM
[1]
  IC50: > 10 µM
HCT-8
  IC50: > 10 µM
Bel-7402
  IC50: > 10 µM

## CC(=O)O[C@H]1C[C@]2(O)C(COC(=O)[C@H](OC(=O)CC(C)C)C(C)C)=CO[C@@H](OC(=O)CC(C)C)[C@@H]2[C@@]1(O)CCl [VOLVALTRATE B]
A549
  IC50: 8.5 µM
[1]
  IC50: 2 µM
HCT-8
  IC50: 3.2 µM
Bel-7402
  IC50: 6.1 µM

## C=C1[C@H]2O[C@H](OC)[C@@H]3[C@](CCl)(O2)[C@@H](OC(C)=O)C[C@]13O
A549
  IC50: > 10 µM
[1]
  IC50: > 10 µM
HCT-8
  IC50: > 10 µM
Bel-7402
  IC50: > 10 µM
